# Assay results from ChEMBL document CHEMBL1143122, “Novel analogs of D-e-MAPP and B13. Part 1: synthesis and evaluation as potential anticancer agents” (Bioorg Med Chem, 2008).
# What was measured:
# MCF7 [1] = assay: Drug level in human MCF7 cells at 10 uM per 10^6 cells after 0.5 hrs; type: ADME, cell-based; details: mcf7, 0.5 h
# In short: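 MCF7 cells kept in RPMI 1640 with 10% fetal calf serum at 37 °C, 5% CO2, then treated with 10 μM analog. Intracellular analog measured over time by HPLC-MS in positive-ion MRM mode. Quantified against calibration curves made by spiking an artificial matrix with standards plus internal standard, using analyte/IS peak-area ratios and linear regression. Reported as pmol per 1×10^6 cells.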
# M14 = assay: Antiproliferative activity against human M14 cells after 48 hrs; type: functional; details: M14, 48 h; for TGI: read-out: Log TGI (converted)
# In short: (§1)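 NCI 60-cell screen. Cells were grown in RPMI 1640 with 5% FBS and 2 mM L-glutamine, then plated at 5,000–40,000 cells/well according to doubling time and preincubated for 24 h at 37 °C in 5% CO2. Compounds were dissolved in DMSO at 400× the top final concentration and tested at five 10-fold dilutions from 10−4 to 10−8 M for 48 h. Growth was read spectrophotometrically; GI50 is 50% net protein reduction.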
# SNB-75 = assay: Antiproliferative activity against human SNB75 cells after 48 hrs; type: functional; details: SNB-75, 48 h; for CC50: read-out: Log LC50 (the source's name) (converted); for TGI: read-out: Log TGI (converted); in short: as §1
# SNB-19 = assay: Antiproliferative activity against human SNB19 cells after 48 hrs; type: functional; details: SNB-19, 48 h; for TGI: read-out: Log TGI (converted); in short: as §1
# T47D = assay: Antiproliferative activity against human T47D cells after 48 hrs; type: functional; details: for TGI: read-out: Log TGI (converted)
# In short: (§2)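 NCI 60-cell-line screen. Lines grown in RPMI 1640 with 5% fetal bovine serum and 2 mM L-glutamine, plated at 5,000–40,000 cells/well according to doubling time, left 24 h at 37 °C in 5% CO2. Drug stocks in DMSO at 400-fold the top final concentration. Five 10-fold dilutions, 10−4 to 10−8 M, incubated 48 h. Growth read spectrophotometrically as net protein; GI50 taken as 50% reduction.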
# MCF7 [2] = assay: Antiproliferative activity against human MCF7 cells after 48 hrs; type: functional, cell-based; details: MCF7, 48 h; for TGI: read-out: Log TGI (converted)
# NCI-H322M = assay: Antiproliferative activity against human NCI-H322M cells after 48 hrs; type: functional; details: for CC50: read-out: Log LC50 (the source's name) (converted); for TGI: read-out: Log TGI (converted); in short: as §1
# HT-29 = assay: Antiproliferative activity against human HT29 cells after 48 hrs; type: functional; details: HT-29, 48 h; for TGI: read-out: Log TGI (converted); in short: as §1
# SK-MEL-5 = assay: Antiproliferative activity against human SKMEL5 cells after 48 hrs; type: functional; details: SK-MEL-5, 48 h; for TGI: read-out: Log TGI (converted); in short: as §1
# OVCAR-5 = assay: Antiproliferative activity against human OVCAR5 cells after 48 hrs; type: functional; details: OVCAR-5, 48 h; for CC50: read-out: Log LC50 (the source's name) (converted); for TGI: read-out: Log TGI (converted); in short: as §1
# SN12C = assay: Antiproliferative activity against human SN12C cells after 48 hrs; type: functional; details: for TGI: read-out: Log TGI (converted); in short: as §1
# KM12 = assay: Antiproliferative activity against human KM12 cells after 48 hrs; type: functional; details: Homo sapiens, KM12, 48 h; for CC50: read-out: Log LC50 (the source's name) (converted); for TGI: read-out: Log TGI (converted); in short: as §1
# [3] = Antiproliferative activity against human […] cells after 48 hrs; type: functional; details: for TGI: read-out: Log TGI (converted); in short: as §1
# SW-620 = assay: Antiproliferative activity against human SW620 cells after 48 hrs; type: functional; details: SW-620, 48 h; in short: as §2
# OVCAR-8 = assay: Antiproliferative activity against human OVCAR8 cells after 48 hrs; type: functional; details: OVCAR-8, 48 h; for TGI: read-out: Log TGI (converted); in short: as §1
# RXF 393 = assay: Antiproliferative activity against human RXF393 cells after 48 hrs; type: functional; details: RXF 393, 48 h; for CC50: read-out: Log LC50 (the source's name) (converted); for TGI: read-out: Log TGI (converted); in short: as §1
# HOP-62 = assay: Antiproliferative activity against human HOP62 cells after 48 hrs; type: functional; details: HOP-62, 48 h; for CC50: read-out: Log LC50 (the source's name) (converted); for TGI: read-out: Log TGI (converted); in short: as §1
# IGROV-1 = assay: Antiproliferative activity against human IGROV1 cells after 48 hrs; type: functional; details: IGROV-1, 48 h; for TGI: read-out: Log TGI (converted); in short: as §1
# Hs-578T = assay: Antiproliferative activity against human HS578T cells after 48 hrs; type: functional; details: for TGI: read-out: Log TGI (converted); in short: as §1
# UACC-257 = assay: Antiproliferative activity against human UACC257 cells after 48 hrs; type: functional; details: UACC-257, 48 h; for CC50: read-out: Log LC50 (the source's name) (converted); for TGI: read-out: Log TGI (converted); in short: as §2
# OVCAR-3 = assay: Antiproliferative activity against human OVCAR-3 cells after 48 hrs; type: functional; details: OVCAR-3, 48 h; for TGI: read-out: Log TGI (converted); in short: as §1
# UACC-62 = assay: Antiproliferative activity against human UACC62 cells after 48 hrs; type: functional; details: UACC-62, 48 h; for TGI: read-out: Log TGI (converted); in short: as §2
# CAKI-1 = assay: Antiproliferative activity against human CAKI1 cells after 48 hrs; type: functional; details: CAKI-1, 48 h; for CC50: read-out: Log LC50 (the source's name) (converted); for TGI: read-out: Log TGI (converted); in short: as §1
# HCT-15 = assay: Antiproliferative activity against human HCT15 cells after 48 hrs; type: functional; details: Homo sapiens, HCT-15, 48 h; for TGI: read-out: Log TGI (converted); in short: as §1
# [4] = Antiproliferative activity against human HL60(TB) cells after 48 hrs; type: functional, HL-60(TB); details: HL-60, 48 h; for TGI: read-out: Log TGI (converted)
# In short: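 NCI 60-line panel screen: cells grown in RPMI 1640 with 5% fetal bovine serum and 2 mM L-glutamine, plated at 5,000–40,000 cells/well by doubling time, and preincubated 24 h at 37 °C in 5% CO2. Drugs were solubilised in DMSO at 400-fold the final maximum and tested at five 10-fold dilutions from 10−4 to 10−8 M for 48 h. Net protein was read spectrophotometrically, and the concentration giving 50% reduction was reported as log10 GI50.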
# NCI-H226 = assay: Antiproliferative activity against human NCI-H226 cells after 48 hrs; type: functional; details: NCI-H226, 48 h; for CC50: read-out: Log LC50 (the source's name) (converted); for TGI: read-out: Log TGI (converted); in short: as §1
# CCRF-CEM = assay: Antiproliferative activity against human CCRF-CEM cells after 48 hrs; type: functional; in short: as §1
# [5] = read-out: Log LC50 (the source's name) (converted)
smiles,measurement,setting,value
C[C@H](NC(=O)CCCCCCCCCCCCCCC[n+]1ccccc1)[C@H](O)c1ccccc1.[Br-],Drug uptake,MCF7 [1],800 pmol
same,GI50,M14,6.31 µM
same,LC50,M14,46.8 µM
same,TGI,M14,19.5 µM
same,GI50,SNB-75,1.7 µM
same,CC50,SNB-75,38 µM
same,TGI,SNB-75,11.2 µM
same,GI50,SNB-19,3.09 µM
same,CC50,SNB-19; [5],38 µM
same,TGI,SNB-19,13.2 µM
same,GI50,T47D,0.933 µM
same,CC50,T47D; [5],58.9 µM
same,TGI,T47D,10.7 µM
same,GI50,MCF7 [2],1.48 µM
same,LC50,MCF7 [2],20.9 µM
same,TGI,MCF7 [2],4.79 µM
same,GI50,NCI-H322M,14.5 µM
same,CC50,NCI-H322M,52.5 µM
same,TGI,NCI-H322M,31.6 µM
same,GI50,HT-29,1.32 µM
same,LC50,HT-29,34.7 µM
same,TGI,HT-29,11.7 µM
same,GI50,SK-MEL-5,1.62 µM
same,CC50,SK-MEL-5; [5],9.55 µM
same,TGI,SK-MEL-5,3.89 µM
same,GI50,OVCAR-5,11 µM
same,CC50,OVCAR-5,51.3 µM
same,TGI,OVCAR-5,24 µM
same,GI50,SN12C,3.47 µM
same,LC50 (50% net cell kill),SN12C,47.9 µM
same,TGI,SN12C,14.8 µM
same,GI50,KM12,2.75 µM
same,CC50,KM12,36.3 µM
same,TGI,KM12,11.5 µM
same,GI50,[3],3.63 µM
same,LC50,[3],42.7 µM
same,TGI,[3],14.8 µM
same,GI50,SW-620,6.92 µM
same,LC50 (concentration killing 50% of cells),SW-620,45.7 µM
same,TGI,SW-620; read-out: Log TGI (converted),20 µM
same,GI50,OVCAR-8,3.89 µM
same,CC50,OVCAR-8; [5],> 100 µM
same,TGI,OVCAR-8,22.9 µM
same,GI50,RXF 393,12 µM
same,CC50,RXF 393,74.1 µM
same,TGI,RXF 393,29.5 µM
same,GI50,HOP-62,7.08 µM
same,CC50,HOP-62,44.7 µM
same,TGI,HOP-62,20.4 µM
same,GI50,IGROV-1,3.16 µM
same,LC50,IGROV-1,57.5 µM
same,TGI,IGROV-1,15.8 µM
same,GI50,Hs-578T,3.24 µM
same,LC50,Hs-578T,> 100 µM
same,TGI,Hs-578T,13.5 µM
same,GI50,UACC-257,2.24 µM
same,CC50,UACC-257,38.9 µM
same,TGI,UACC-257,8.32 µM
same,GI50,OVCAR-3,1.32 µM
same,LC50,OVCAR-3,26.3 µM
same,TGI,OVCAR-3,6.46 µM
same,GI50,UACC-62,1.86 µM
same,LC50,UACC-62,25.1 µM
same,TGI,UACC-62,5.75 µM
same,GI50,CAKI-1,14.1 µM
same,CC50,CAKI-1,53.7 µM
same,TGI,CAKI-1,27.5 µM
same,GI50,HCT-15,57.5 µM
same,LC50,HCT-15,> 100 µM
same,TGI,HCT-15,> 100 µM
same,GI50,[4],1.48 µM
same,LC50,[4],31.6 µM
same,TGI,[4],4.37 µM
same,GI50,NCI-H226,6.46 µM
same,CC50,NCI-H226,89.1 µM
same,TGI,NCI-H226,26.9 µM
CCCCCCCCCCCCCCN[C@H](CO)[C@H](O)c1ccccc1,GI50,M14,1.86 µM
same,LC50,M14,5.89 µM
same,TGI,M14,3.31 µM
same,GI50,SNB-75,2.29 µM
same,CC50,SNB-75,27.5 µM
same,TGI,SNB-75,5.62 µM
same,GI50,SNB-19,1.78 µM
same,TGI,SNB-19,3.24 µM
same,GI50,T47D,1.91 µM
same,TGI,T47D,3.63 µM
same,GI50,MCF7 [2],1.82 µM
same,TGI,MCF7 [2],3.31 µM
same,GI50,NCI-H322M,2.14 µM
same,CC50,NCI-H322M,7.24 µM
same,TGI,NCI-H322M,3.89 µM
same,GI50,HT-29,1.7 µM
same,LC50,HT-29,5.62 µM
same,TGI,HT-29,3.09 µM
same,GI50,SK-MEL-5,2.14 µM
same,TGI,SK-MEL-5,4.07 µM
same,GI50,OVCAR-5,2.09 µM
same,CC50,OVCAR-5,7.08 µM
same,TGI,OVCAR-5,3.8 µM
same,GI50,SN12C,1.74 µM
same,LC50 (50% net cell kill),SN12C,6.46 µM
same,TGI,SN12C,3.31 µM
same,GI50,KM12,1.86 µM
same,CC50,KM12,5.89 µM
same,TGI,KM12,3.31 µM
same,GI50,[3],3.16 µM
same,LC50,[3],91.2 µM
same,TGI,[3],17.4 µM
same,GI50,SW-620,2.4 µM
same,LC50 (concentration killing 50% of cells),SW-620,> 100 µM
same,GI50,CCRF-CEM,1.58 µM
same,CC50,CCRF-CEM; [5],7.94 µM
same,TGI,CCRF-CEM; read-out: Log TGI (converted),3.55 µM
same,GI50,OVCAR-8,1.86 µM
same,TGI,OVCAR-8,3.8 µM
same,GI50,RXF 393,1.15 µM
same,CC50,RXF 393,5.13 µM
same,TGI,RXF 393,2.45 µM
same,GI50,HOP-62,1.48 µM
same,CC50,HOP-62,5.37 µM
same,TGI,HOP-62,2.82 µM
same,GI50,IGROV-1,1.55 µM
same,TGI,IGROV-1,3.24 µM
same,GI50,Hs-578T,2.82 µM
same,LC50,Hs-578T,> 100 µM
same,TGI,Hs-578T,6.46 µM
same,GI50,UACC-257,1.7 µM
same,CC50,UACC-257,7.24 µM
same,TGI,UACC-257,3.47 µM
same,GI50,OVCAR-3,1.91 µM
same,TGI,OVCAR-3,4.07 µM
same,GI50,UACC-62,1.82 µM
same,LC50,UACC-62,7.59 µM
same,TGI,UACC-62,3.72 µM
same,GI50,CAKI-1,1.66 µM
same,CC50,CAKI-1,7.76 µM
same,TGI,CAKI-1,3.55 µM
same,GI50,HCT-15,1.91 µM
same,LC50,HCT-15,6.03 µM
same,TGI,HCT-15,3.39 µM
same,GI50,[4],3.31 µM
same,LC50,[4],8.51 µM
same,TGI,[4],3.72 µM
same,GI50,NCI-H226,3.24 µM
same,CC50,NCI-H226,> 100 µM
same,TGI,NCI-H226,11.7 µM
